Bioassay records as filed in PubChem.
Arrestin-AP2 inh – inhibitors of beta-arrestin/AP2 binding, primary screen, biochemical, GPCR trafficking, flow cytometry. beta-arrestin 1 C-terminal peptide binding to AP2 beta2-adaptin appendage (human). FITC-arrestin peptide / GST-AP2 beads; AP2 beta2 appendage carries R879A mutation. inhibition, % at 10 µM. hit rate 0.31% among 340,000. AID 504490, 2011;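 active = inhibition above a set limit, near 3 SD of compounds lacking own fluorescence, cut at about 54% in these data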;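 note: plate controls were DMSO wells for no effect and 5 µM unlabelled arrestin peptide for full effect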
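Test system: GST-tagged AP2 beta2-adaptin appendage (R879A) on 4 µm glutathione beads; also added: fluorescein-tagged arrestin peptide at 50 nM final; timing: 12 min plus 1 h, RT; signal: flow cytometry, FL1 (488/535 nm); read-out: percent drop in bead-associated FITC signal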
PLC-gamma1 inh – PLC-gamma1 enzyme inhibitors, primary screen, biochemical, fluorescence, purified enzyme. 1-phosphatidylinositol 4,5-bisphosphate phosphodiesterase gamma-1 (Homo sapiens), P19174. fluorogenic substrate. inhibition, % at 12.2 µM. hit rate 0.84% among 370,000
NTR1 ag – agonists of human NTR1, primary screen, imaging, U2OS cells, beta-arrestin-GFP, high content; activation, % at 20 µM; Neurotensin receptor type 1 (Homo sapiens), P30989; hit rate 0.17% among 330,000; AID 493036, 2011; NTR1-U2OS beta-arrestin-GFP spot imaging, agonist mode;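 active = activation at or above 40% of the spot to cytoplasm intensity ratio, with at least 20 cells analyzed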;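 note: 0% = DMSO without peptide and 100% = 100 nM NTR1 peptide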
PLC-beta3 inh – human PLC-beta3 inhibitors, primary screen, biochemical, fluorescence | inhibition, % at 12.2 µM | hit rate 0.18% among 370,000 | AID 720704, 2013 | Purified PLC-beta3, fluorogenic substrate | 1-phosphatidylinositol 4,5-bisphosphate phosphodiesterase beta-3 (Homo sapiens), Q01970; in the data active = inhibition above about 11%;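 note: 0% = median of compound wells on plate and 100% = full blocker control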
PLCg1 ctr – PLC-gamma1 enzyme inhibitors, counter-screen for PLC-beta3 inhibitor project, biochemical, fluorescence; shares compounds with PLC-gamma1 inh; purified PLC-gamma1, fluorogenic substrate; inhibition, % at 12.3 µM; hit rate 3.1% among 3,300; AID 743258, 2014
PLCb3 confirm – PLC-beta3 inhibitor confirmation, biochemical, fluorescence, purified enzyme | shares compounds with PLC-gamma1 inh | fluorogenic substrate fluorescence | inhibition, % at 12.3 µM | hit rate 1% among 3,300; in the data active = inhibition above about 11%
Starred values were filed as active, the others as inactive; · = no result shown. Compounds with a hit are over-represented: about 1.3% of the library has one in this group of screens. Cut-off read from the data, not from the text of the source, unless noted: active = inhibition above about 9.5%; inactive = the rest.

SMILES	Arrestin-AP2 inh	PLC-gamma1 inh	NTR1 ag	PLC-beta3 inh	PLCg1 ctr	PLCb3 confirm
COc1cccc(C(=O)Nc2cccc3ccccc23)c1	-16	15*	1	3	3	2
COc1cccc(CN2CC(C(=O)NCCCc3ccncc3)CCC2=O)c1 (stereo not drawn)	-9	1	-1	-6	·	·
CN(Cc1nc2ccccc2[nH]1)C(=O)C1CCC(=O)N(C2CCCC2)C1 (stereo not drawn)	-3	9.8*	0	-2	-1	2
COc1cccc(NC(=O)Nc2ccncc2)c1	4	5	-2	11*	-9	-3
CC(=O)C1C(c2ccc(C)cc2)c2c(n[nH]c2C)CC1(C)O (stereo not drawn)	9	4	15	4	·	·
O=C(CN1CCc2onc(-c3ccc(-n4cc(-c5ccccc5)nn4)cc3)c2C1=O)N1CCOCC1	·	-2	·	1	·	·
COc1ccccc1NC(=O)COc1ccc(/C=N/NC(=O)CSCc2cc(C)cc(C)c2)cc1	-3	3	-1	4	·	·
CCC(=O)Nc1cc(C(=O)OCC(=O)c2ccccc2Cl)ccc1C	6	13*	0	-1	2	2
CCNC(=O)C1(C)CCN(C(=O)c2ccc(OC)c(OC)c2)C1 (stereo not drawn)	·	9.7*	·	7	-8	-1
COc1ccc(C(=O)Nc2nnc(C)s2)cc1S(=O)(=O)N1CCOCC1	-10	12*	0	-8	-8	-3
CCOc1ccc(C=NNC(=O)c2cc(-c3ccc(Cl)cc3)n[nH]2)cc1	·	-1	·	-2	·	·
O=S1(=O)N=C2CCCCCN2C(c2ccc(Cl)cc2)N1 (stereo not drawn)	-4	10*	1	-2	4	3
COc1ccc(-c2c(Cc3ccccc3)nc(NC(=O)c3ccccc3)n2Cc2ccccc2)cc1	·	-17	·	-24	·	·
CCCC(=O)NC(=S)Nc1cccc(Cl)c1N1CCCCC1	14	-1	32	-3	·	·
Cc1ccccc1C(=O)NC(C)c1ccc2c(c1)CCCC2 (stereo not drawn)	3	10*	1	13*	2	7
Cc1cc(N/N=C/c2ccc(O)cc2O)nc(-c2ccccc2O)n1	3	·	·	·	·	·
C#CCNC(=O)C[C@H]1C[C@@]2(C(=O)OC)C(=C[C@H](C3CCCC3)O[C@@H]2C)N(Cc2ccco2)C1=O	·	2	·	1	·	·
CCCC(C)C(=O)Nc1cc([N+](=O)[O-])ccc1Cl (stereo not drawn)	0	0	0	-2	·	·
COc1ccc(NS(=O)(=O)c2cn(C)nc2C)cc1	27	12*	0	2	-3	0
Cc1ccc(OCCn2c(CCNC(=O)C3CCCCC3)nc3ccccc32)cc1	·	7	·	9	·	·
CC(C)(C)OC(=O)N[C@H](C(=O)OC(C)(C)C)c1ccc2c(c1)OCO2	-1	10*	2	4	3	-3
CCC(CC)c1nn2c(N)c(/C=C3\C=Nc4ccccc43)c(=O)nc2s1	3	10*	7	4	-48	-46
COc1ccc(CN2C(=O)COc3ccccc3C2c2nnnn2C2CCCCC2)cc1 (stereo not drawn)	·	-1	·	-3	·	·
CCOc1ccc(C(=O)C(CN2CCOCC2)c2ccccc2)cc1 (stereo not drawn)	3	1	·	-1	·	·
COc1cc(/C=N/Nc2ccc([N+](=O)[O-])cc2S(=O)(=O)N2CCOCC2)cc(OC)c1OC	-9	3	6	5	·	·
SMILES	Arrestin-AP2 inh	PLC-gamma1 inh	NTR1 ag	PLC-beta3 inh	PLCg1 ctr	PLCb3 confirm
O=C(CCCN1C(=O)/C(=C\c2ccco2)SC1=S)Nc1ccc(O)cc1C(=O)O	2	9.6*	0	-25	-11	-24
CC(C)(C)OC(=O)CNC(=O)c1[nH]cnc1C(=O)Nc1ccc(CNC(=O)OC(C)(C)C)cc1	3	7	10	13*	-1	-2
CCCN(C(=O)c1cn(CCC)c2ccccc12)c1ccc(Oc2cccnc2)cc1	·	1	·	-2	·	·
CC1(C)OC2OC(COC(=O)c3ccc([N+](=O)[O-])cc3)C3OC(C)(C)OC3C2O1 (stereo not drawn)	2	11*	-1	5	-1	1
COc1ccc(S(=O)(=O)NCC(c2ccco2)N2CCc3ccccc32)cc1 (stereo not drawn)	2	11*	3	3	-3	0
COc1ccccc1C(O)P(=O)(OCC(C)C)c1ccc(N(C)C)cc1 (stereo not drawn)	-1	1	0	-6	·	·
COC(=O)[C@]12C[C@H](CC(=O)N3CCN(C(=O)c4ccco4)CC3)C(=O)N(Cc3ccc(Cl)cc3Cl)C1=C[C@H](C(C)C)O[C@@H]2C1CC1	·	2	·	-1	·	·
CCOC(=O)C(NC(=O)c1ccccc1F)(Nc1cc(C)on1)C(F)(F)F (stereo not drawn)	1	5	-1	12*	-2	-2
COc1ccc2sc(C)nc2c1NC(C)=O	19	12*	-1	5	-1	4
Cc1cc(N2CCN(C(=O)Oc3ccc(-c4ccccc4)cn3)CC2)c2ccccc2n1	·	12*	·	0	2	-2
CC(C)CN(C(=O)COC(=O)Cc1n[nH]c(=O)c2ccccc12)C1CCS(=O)(=O)C1 (stereo not drawn)	-10	12*	1	2	-7	-2
COc1ccc(NS(=O)(=O)c2ccc(S(=O)(=O)N3CCCC3)cc2)cc1	16	1	1	1	·	·
CCCNC(=O)C1(C)CCN(C(=O)c2ccc(C)c(F)c2)C1 (stereo not drawn)	·	2	·	12*	-2	1
Cc1cccc(-c2cccc3c4c([nH]c23)[C@@H]2C[C@H](N(C)C(=O)c3ccccc3C)[C@H]([C@H](C)O)CN2CC4)c1	·	-131	·	-160	·	·
CC1CCN(S(=O)(=O)c2ccc3c(c2)N(CC(=O)NCCCN2C(C)CCCC2C)C(=O)CO3)CC1 (stereo not drawn)	-7	11*	0	-6	-6	-2
CCCc1cc(=O)[nH]c(SCC(=O)c2c(C)[nH]c3ccccc23)n1	1	7	3	-3	·	·
COC(=O)[C@H](C(C)C)N1Cc2nnn(CC3CCCCC3)c2-c2ccccc2S1(=O)=O	·	3	·	5	·	·
Cc1csc2nc(CSc3nc4ccccc4o3)cn12	-2	0	0	0	·	·
COc1ccc2ccccc2c1C1CC(=O)N2CN(C)CSC2=C1C#N (stereo not drawn)	20	11*	2	4	-8	-9
